From PubChem
Shown are actives, neighbours in structure and some others; about 2.9% of the full set was active somewhere.
SIRT5 inh – blocks human SIRT5 desuccinylation of peptide. inhibition, % at 15 µM. 330,000 tested, 1.1% active. Purified SirT5, succinyl-peptide AMC, trypsin-coupled fluorescence. Q9NXA8; in the data active = inhibition above about 15%; inconclusive = no clear call, values can overlap the other calls
Target sequence (Q9NXA8 whole entry, looked up): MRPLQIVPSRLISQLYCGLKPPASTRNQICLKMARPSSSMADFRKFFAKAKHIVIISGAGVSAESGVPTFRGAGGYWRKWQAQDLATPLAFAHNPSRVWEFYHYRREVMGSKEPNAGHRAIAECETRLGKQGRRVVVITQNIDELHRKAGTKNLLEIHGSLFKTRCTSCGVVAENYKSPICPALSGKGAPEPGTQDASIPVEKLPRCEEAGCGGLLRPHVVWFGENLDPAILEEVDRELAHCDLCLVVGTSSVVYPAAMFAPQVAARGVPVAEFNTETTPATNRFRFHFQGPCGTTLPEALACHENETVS
S100A4 MyoIIA – S100A4-myosin IIA interaction inhibition. P26447. S100A4/TAMRA-MyoIIA peptide fluorescence polarization. inhibition, % at 10.7 µM. 360,000 tested, 0.14% active;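 active = mean inhibition of at least 70% across replicates, with every replicate also reaching that level; inconclusive = mean inhibition reaches 70% but some replicates fall short; inactive = mean inhibition below 70%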
Target sequence (P26447 whole entry, looked up): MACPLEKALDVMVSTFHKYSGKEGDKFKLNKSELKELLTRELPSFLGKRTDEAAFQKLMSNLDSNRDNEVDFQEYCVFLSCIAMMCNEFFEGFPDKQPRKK
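Material: S100A4 monomer protein | Medium: HEPES pH 7.2 with CaCl2, KCl, NaCl, DTT, Triton | Reagent: Labelled myosin peptide probe, 5 nM | Doses: One dose per compound | Times: 5 min incubation before reading | Benchmarks: Neutral control DMSO, positive control TFP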
Statin myotox sup – protects C2C12 myotubes from simvastatin toxicity. rescue of ATP level, % at 7.49 µM. AID 602340. ATP luminescence, 48 h; scaled: DMSO 0, geranylgeraniol control 100. 330,000 tested, 0.78% active;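 active = mean ATP rescue above about 67%, or every replicate alone reaching that limit, limit read from the data, passing the limit was not always enough; inconclusive = no clear call, values can overlap the other calls; inactive = mean under the limit and some replicate under it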;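 also: myotubes were challenged with 10 µM simvastatin during compound exposure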
DENV2 CPE rescue – DENV2-induced cell death inhibition; DENV2-infected cells, cytopathic effect rescue, plate reader; CPE inhibition, % at 9.99 µM; 350,000 tested, 1.7% active; AID 651640; in the data active = CPE inhibition above about 20%, passing the limit was not always enough; inconclusive = no clear call, values can overlap the other calls; tested in BHK-21 cells;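 also: 0% = median of neutral control wells and 100% = median of positive control wells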
PGC1a acetyl inh – PGC1a acetylation modulation, inhibitor mode. inhibition, % at 15.6 µM. 350,000 tested, 0.17% active. U2OS PGC1a acetylation, AlphaScreen anti-acetyl-lysine; with virally co-expressed GCN5 acetyltransferase;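 active = every replicate shows inhibition of at least 40%; inconclusive = mean inhibition at least 40% but some replicate below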;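 also: 0% = neutral control wells and 100% = positive control wells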
Numbers without * were called inactive.

`CCOC(=O)/C(=C\c1cccnc1)C(=O)c1cc(C(C)=O)c(Nc2ccccc2)s1` gave Statin myotox sup -150 and PGC1a acetyl inh 84*.
Screening CCOc1cc(C(=O)OC(C)C(=O)Nc2ccc(S(N)(=O)=O)cc2)ccc1OCC(=O)N1CCOCC1 (centres undefined) returned SIRT5 inh 19*, S100A4 MyoIIA -1, Statin myotox sup 1, DENV2 CPE rescue 5 and PGC1a acetyl inh 0.
CC(OC(=O)c1cccc(O)c1)C(=O)N(C)Cc1ccccc1 (centres undefined) was read as SIRT5 inh -2, S100A4 MyoIIA -7, Statin myotox sup 29, DENV2 CPE rescue -6 and PGC1a acetyl inh 3.
COc1ccc(S(=O)(=O)N(C)C[C@@H]2Oc3ncc(-c4ccncc4)cc3C(=O)N([C@@H](C)CO)C[C@@H]2C)cc1 was read as SIRT5 inh -2, S100A4 MyoIIA 7, Statin myotox sup -9, DENV2 CPE rescue 51* and PGC1a acetyl inh 3.
CCCN1C[C@H](C)[C@@H](OC)CN(C)C(=O)c2ccc(NC(=O)c3cccc(F)c3)cc2OC[C@@H]1C was read as SIRT5 inh 4, S100A4 MyoIIA -5, Statin myotox sup 4, DENV2 CPE rescue 29* and PGC1a acetyl inh -4.
For C[C@H]1CN([C@@H](C)CO)C(=O)c2cc(NC(=O)CCC(F)(F)F)ccc2O[C@H]1CN(C)Cc1ccc(C(=O)Nc2ccccc2N)cc1 the results were S100A4 MyoIIA 12, Statin myotox sup 15, DENV2 CPE rescue 10 and PGC1a acetyl inh 25.
For COCC(=O)N[C@@H]1CC[C@@H](CC(=O)NCc2ccccc2OC)O[C@@H]1CO the results were SIRT5 inh -1, S100A4 MyoIIA 1, Statin myotox sup 8, DENV2 CPE rescue -4 and PGC1a acetyl inh 38.
`C[C@@H]1CN([C@@H](C)CO)C(=O)Cc2cc(NS(=O)(=O)c3ccccc3)ccc2O[C@@H]1CN(C)Cc1ccccc1` gave SIRT5 inh 0, S100A4 MyoIIA 8, Statin myotox sup 8, DENV2 CPE rescue -6 and PGC1a acetyl inh -3.
Screening COc1ccc2c3c([nH]c2c1)[C@H](CO)N(Cc1ccccc1)CC31CN(S(=O)(=O)c2ccc(C)cc2)C1 returned SIRT5 inh 8, S100A4 MyoIIA 13, DENV2 CPE rescue 36* and PGC1a acetyl inh 0.
For CC(/C=N/NC(=O)c1nn(C)c(C)c1Br)=C\c1ccccc1 the results were S100A4 MyoIIA 1, Statin myotox sup 31, DENV2 CPE rescue 25* and PGC1a acetyl inh -6.
COc1ccccc1NC(=O)N1CC(=O)N2[C@@H](CO)[C@@H](c3ccc(C#Cc4ccc(F)cc4)cc3)[C@@H]2C1 was read as SIRT5 inh 3, S100A4 MyoIIA 16, DENV2 CPE rescue 2 and PGC1a acetyl inh 2.
C[C@@H]1CN([C@H](C)CO)C(=O)c2cc(N(C)C)ccc2O[C@@H](C)CCCCO[C@@H]1CN(C)C(=O)CCC(F)(F)F was read as SIRT5 inh 1, S100A4 MyoIIA 6, Statin myotox sup -2, DENV2 CPE rescue 106* and PGC1a acetyl inh 20.
CO[C@@H]1CN(C)C(=O)c2cc(NS(C)(=O)=O)ccc2OC[C@@H](C)N(C(=O)c2ccc3c(c2)OCO3)C[C@@H]1C was read as S100A4 MyoIIA -1, Statin myotox sup -9, DENV2 CPE rescue -6 and PGC1a acetyl inh 4.
Screening CN1CCN(C(=O)C[C@@H]2CC[C@H](NC(=O)Nc3ccccc3F)[C@@H](CO)O2)CC1 returned SIRT5 inh -2, S100A4 MyoIIA 11, Statin myotox sup -6, DENV2 CPE rescue 5 and PGC1a acetyl inh -6.
For CN(C)CCN1C(=O)NC(C)(c2ccc([N+](=O)[O-])cc2)C1=O (centres undefined) the results were SIRT5 inh -3, S100A4 MyoIIA 3, Statin myotox sup 6, DENV2 CPE rescue -3 and PGC1a acetyl inh 4.
For COCC#Cc1ccc([C@@H]2[C@H]3CN(S(=O)(=O)c4ccccc4F)CCCCN3[C@H]2CO)cc1 the results were SIRT5 inh -2, S100A4 MyoIIA 14, Statin myotox sup -21, DENV2 CPE rescue 33* and PGC1a acetyl inh 7.
Screening C[C@H](CO)N1C[C@H](C)[C@H](CN(C)Cc2ccc(C(=O)Nc3ccccc3N)cc2)Oc2ccc(NS(=O)(=O)c3cccs3)cc2CC1=O returned SIRT5 inh 2, S100A4 MyoIIA -41, Statin myotox sup -1, DENV2 CPE rescue -11 and PGC1a acetyl inh -12.
For C[C@H]1CN([C@@H](C)CO)C(=O)c2cc(NC(=O)Nc3ccccc3)ccc2O[C@@H]1CN(C)C(=O)Nc1ccc(C(F)(F)F)cc1 the results were SIRT5 inh 6, S100A4 MyoIIA -5, Statin myotox sup -25, DENV2 CPE rescue 22* and PGC1a acetyl inh -2.
For C[C@@H]1CN([C@@H](C)CO)C(=O)Cc2cc(NC(=O)Cc3ccccc3)ccc2O[C@H]1CN(C)Cc1ccc(Cl)c(Cl)c1 the results were SIRT5 inh -2, S100A4 MyoIIA -9, Statin myotox sup -5, DENV2 CPE rescue 26* and PGC1a acetyl inh -6.
`CO[C@H]1CN(C)C(=O)c2ccc(NC(=O)c3cnccn3)cc2OC[C@H](C)N(CCc2ccccc2)C[C@@H]1C` gave SIRT5 inh 2, S100A4 MyoIIA 25, Statin myotox sup -3, DENV2 CPE rescue -2 and PGC1a acetyl inh -17.
For COc1ccc(S(=O)(=O)N(C)C[C@H]2OCCCC[C@@H](C)Oc3ccc(NS(=O)(=O)c4ccccc4)cc3C(=O)N([C@@H](C)CO)C[C@H]2C)cc1 the results were SIRT5 inh 9, S100A4 MyoIIA -12, DENV2 CPE rescue 56* and PGC1a acetyl inh -14.
CCCNC(=O)N(C)C[C@H]1Oc2cc(-c3ccccc3F)ccc2S(=O)(=O)N([C@@H](C)CO)C[C@@H]1C was read as SIRT5 inh -2, S100A4 MyoIIA 0, Statin myotox sup 5, DENV2 CPE rescue -3 and PGC1a acetyl inh -2.
COCC(=O)N1C[C@@H]2[C@H](c3ccccc31)[C@H](CO)N2Cc1cc(F)ccc1F was read as SIRT5 inh 20*, S100A4 MyoIIA -12, Statin myotox sup 24, DENV2 CPE rescue 2 and PGC1a acetyl inh 2.
`Cc1ccc(C(=O)OCC(=O)Nc2ccc3c(c2)OCO3)cc1S(=O)(=O)N1CCOCC1` gave Statin myotox sup 108* and PGC1a acetyl inh 5.
O=C(CN1CCOCC1)N1CCCCN2[C@H](CO)[C@H](c3ccc(/C=C/c4ccccc4)cc3)[C@H]2C1 was read as SIRT5 inh 5, S100A4 MyoIIA 16, Statin myotox sup -6, DENV2 CPE rescue 54* and PGC1a acetyl inh 2.
`CC(C)C(=O)Nc1ccc2c(c1)C(=O)N(C)[C@H]1CC[C@@H](CC(=O)NCCc3ccccc3)O[C@H]1CO2` gave Statin myotox sup 8 and PGC1a acetyl inh 1.
For C/C=C/c1ccc2c(c1)O[C@@H](CN(C)Cc1ccccc1)[C@@H](C)CN([C@@H](C)CO)S2(=O)=O the results were SIRT5 inh 2, S100A4 MyoIIA 1, Statin myotox sup -8, DENV2 CPE rescue 0 and PGC1a acetyl inh -10.
